GAA850 FXN act: FXN promoter activators, primary screen, cell-based, luciferase luminescence, HEK293 lucGAA850; HEK293 lucGAA850 FXN promoter luciferase reporter, 24 h; percent of 10 µM SAHA response; activation, % at 6 µM; 360,000 compounds, 0.56% hits;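 active means activation above the average of all compounds screened plus 3 SD, cutoff fixed separately per campaign, cut at about 7.5% in these data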;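 further: 0% = DMSO wells and 100% = 10 µM SAHA wells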
EBI2 block: EBI2 receptor antagonists, beta-arrestin recruitment, primary screen, cell-based, luminescence, 7a,25-OHC stimulation, uHTS | G-protein coupled receptor 183 (Homo sapiens), P32249 | 7a,25-OHC stimulated | inhibition, % at 5 µM | 360,000 compounds, 0.81% hits | AID 651636, 2012; in the data active means inhibition above about 38%;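 further: enzyme fragment complementation signal reports receptor beta-arrestin coupling in cells; 0% = agonist plus DMSO wells and 100% = wells without agonist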
APJ antag: antagonists of human apelin receptor APJ, primary screen, CHO-K1 cells, beta-arrestin complementation, luminescence. 330,000 compounds, 0.32% hits. inhibition, % at 20 µM. P35414;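 active means inhibition above about 40% at 20 µM, limit read from the data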;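 further: cells challenged with 10 nM apelin-13 agonist together with compound; plate controls were apelin-13 plus DMSO wells for no effect and DMSO wells lacking apelin-13 for full effect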
CCR6 antag: CCR6 receptor antagonists, primary screen, cell-based, CHO-K1, luminescence, beta-arrestin, uHTS; 340,000 compounds, 0.49% hits; CHO-K1 CCR6 PathHunter beta-arrestin, CCL20-stimulated; inhibition, % at 20 µM; C-C chemokine receptor type 6 (Homo sapiens), P51684;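 active means compounds whose inhibition of the agonist-driven luminescence signal at 20 µM reaches about 50%, limit read from the data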;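 further: cells stimulated with CCL20 at 14 nM final; plate controls were DMSO with CCL20 for no effect and DMSO without agonist for full effect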
Target sequence (P51684 whole entry, looked up): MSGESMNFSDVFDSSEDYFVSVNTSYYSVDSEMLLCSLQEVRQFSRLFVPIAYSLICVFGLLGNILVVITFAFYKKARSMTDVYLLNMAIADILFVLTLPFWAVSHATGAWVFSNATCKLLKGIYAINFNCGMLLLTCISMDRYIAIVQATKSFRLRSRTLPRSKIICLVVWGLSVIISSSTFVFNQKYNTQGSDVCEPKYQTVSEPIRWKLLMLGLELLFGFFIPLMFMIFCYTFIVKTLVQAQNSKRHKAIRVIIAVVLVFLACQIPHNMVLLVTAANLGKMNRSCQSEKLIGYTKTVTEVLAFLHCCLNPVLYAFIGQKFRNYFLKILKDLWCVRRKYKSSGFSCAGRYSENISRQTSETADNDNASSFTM
CXCR6 inh: CXCR6 receptor inhibitors, primary screen, cell-based, beta-arrestin, luminescence, CHO-K1 PathHunter, 1536-well; C-X-C chemokine receptor type 6 (Homo sapiens), O00574; inhibition, % at 20 µM; 360,000 compounds, 0.36% hits; in the data active means inhibition above about 34%, passing the limit was not always enough;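 further: antagonist mode with CXCL16 agonist at 10 nM final; 0% = 10 nM CXCL16 with DMSO and 100% = unstimulated wells without agonist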
APJ ag: agonists of human apelin receptor APJ, primary screen, CHO-K1 cells, PathHunter beta-arrestin, luminescence; P35414; 0% DMSO wells, 100% apelin; activation, % at 20 µM; 330,000 compounds, 0.11% hits;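 active means activation more than six SD over the plate average, tested at 20 µM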;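 further: 0% = DMSO alone and 100% = apelin-13 at 10 nM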
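Test system: CHO-K1 APJ beta-arrestin complementation cell line | Compound: Single test compound dose, 20 µM final, 1% DMSO | Incubation: Compound 90 min 25 °C, reagent 1 h | Measured by: beta-gal luminescence | Read-out basis: APJ–arrestin association signal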
APJ antag conf: APJ antagonists blocking beta-arrestin recruitment, confirmation, cell-based, luminescence, single concentration, uHTS hits. shares compounds with APJ antag. antagonist mode. inhibition, % at 20 µM. 950 compounds, 66% hits. AID 2766, 2010; in the data active means inhibition above about 50%
Starred values were filed as active, the others as inactive. Shown are actives, neighbours in structure and some others; about 2% of the full set was active somewhere.

NC(=O)Cn1ccc(O)c(Cc2ccc(Cl)cc2Cl)c1=O was read as GAA850 FXN act 1, EBI2 block -6, APJ antag -4, CCR6 antag -6, CXCR6 inh -7 and APJ ag 0.
`Cc1ccc2c(c1Br)/C(=N/N1C(=O)c3ccccc3C1=O)C(=O)N2` gave GAA850 FXN act -1, EBI2 block 5, APJ antag 38, CCR6 antag 21, CXCR6 inh 9 and APJ ag -10.
For CC(C)COC(=O)N1CCCCC1c1cc(C(=O)NCc2cccnc2)no1 (centres undefined) the results were GAA850 FXN act 1, EBI2 block 0 and CXCR6 inh -10.
For Cc1ccc(O)c(-c2cc(C(=O)NCc3ccc4c(c3)OCO4)[nH]n2)c1 the results were GAA850 FXN act 1, EBI2 block 8, APJ antag 45*, CCR6 antag 11, CXCR6 inh -5, APJ ag -4 and APJ antag conf -3.
For O=C(O)C(CCc1ccccc1)(Cc1ccccc1)C(=O)O the results were GAA850 FXN act 0, EBI2 block 4, CCR6 antag 2 and CXCR6 inh 6.
For C=CCn1c(=O)[nH]c2cc(C(=O)N3CC=C(c4ccccc4)CC3)ccc2c1=O the results were GAA850 FXN act -2, EBI2 block 1, APJ antag 52*, CCR6 antag 12, CXCR6 inh -17, APJ ag -5 and APJ antag conf -13.
Screening CN(/N=C/c1cc([N+](=O)[O-])ccc1O)c1ccccc1 returned GAA850 FXN act 5, EBI2 block 13, APJ antag 42*, CCR6 antag 64*, CXCR6 inh 48*, APJ ag -8 and APJ antag conf 63*.
Cc1cc(NCc2ccccc2)nc2ccccc12 was read as GAA850 FXN act -1, EBI2 block 3, APJ antag 14, CCR6 antag 8, CXCR6 inh -6 and APJ ag -1.
`CCN1C=C(Cc2cccs2)C2=C(C1)C(c1cccs1)C(C#N)=C(N)O2` (centres undefined) gave GAA850 FXN act -4, EBI2 block 6, APJ antag 41*, CCR6 antag 32, CXCR6 inh 9, APJ ag -4 and APJ antag conf -14.
Screening O=C(Nc1nnc([C@@H]2C[C@H](O)[C@@H](CO)O2)s1)c1c(F)cccc1F returned GAA850 FXN act 0, EBI2 block 1 and CXCR6 inh -2.
Screening O=C(O)c1ccc(-c2nc(-c3ccc(Cl)cc3)cs2)cc1 returned GAA850 FXN act 6, EBI2 block 8, CCR6 antag -7 and CXCR6 inh -6.
For COc1ccc2[nH]c3c(c2c1)CCN1C(=O)N([C@@H](C)C(=O)NC2CCCCC2C)C(=O)[C@]31C (some centres undefined) the results were GAA850 FXN act -3, EBI2 block 11, APJ antag -65, CCR6 antag -1, CXCR6 inh -2 and APJ ag -3.
`CCCCNC(=S)N/N=C1\C(=O)c2cccc3cccc1c23` gave GAA850 FXN act -1, EBI2 block 5, APJ antag 15, CCR6 antag 12, CXCR6 inh 12 and APJ ag -6.
For O=S(=O)(Nc1cccc2cccnc12)c1ccccc1 the results were GAA850 FXN act -15, EBI2 block 62*, APJ antag 89*, CCR6 antag 90*, CXCR6 inh 69*, APJ ag -15 and APJ antag conf 72*.
Screening CCOc1cc(/C=C2/SC(=S)N(CC3CCCO3)C2=O)ccc1O (centres undefined) returned GAA850 FXN act 3, EBI2 block 9, APJ antag 48*, CCR6 antag 67*, CXCR6 inh 51*, APJ ag -7 and APJ antag conf 101*.
Screening CC1=C/C(=C(/c2ccc(O)c(C)c2)c2ccccc2S(=O)(=O)O)C=CC1=O returned GAA850 FXN act 1, EBI2 block 5, APJ antag 46*, CCR6 antag 55*, CXCR6 inh 41*, APJ ag -9 and APJ antag conf 59*.

Bioassay records deposited in PubChem BioAssay by several laboratories.
